Reference: publication PMC6260118 (Thrombosis and Haemostasis, 2017)
Like-named read-outs stand apart in the source and are kept apart here.

Experiments:
[1] = Pharmacokinetics of ciraparantag and metabolite BAP in serum/plasma and urine; format: in vivo, human; details: for dose proportionality of pharmacokinetics: based on Cmax and t½, 5-300 mg
How it was run: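 Healthy non-smoking adults aged 18–65 received single escalating doses of test compound from 5 to 300 mg. Each dose was a sterile aqueous solution given by slow IV injection into an indwelling catheter, alone and, after at least four days' washout, about 3 h after oral edoxaban 60 mg. Parent compound and its piperazine metabolite were measured in serum/plasma and in urine pooled over the first 24 h.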

[2] = Phase I safety and tolerability, adverse events; format: in vivo, human
How it was run: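 The trial was a randomised, double-blind, placebo-controlled phase I study with eight cohorts of 10 healthy subjects each, randomised 8:2 to test compound or saline. Single IV doses were given alone and then about 3 h after edoxaban 60 mg orally. Safety was assessed in everyone dosed at least once: adverse events, vital signs, pulse oximetry, ECGs, clinical laboratory tests, fecal occult blood and concomitant medications. Treatment-emergent events were those starting on or after dosing.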

[3] = test system: edoxaban-induced anticoagulation; assay: Whole blood clotting time; format: in vivo, human
How it was run: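 Native whole blood was tested in glass tubes with no activator or anticoagulant, three tubes of 0.5 ml each. Clotting time was read by tilt-tube visual inspection. Testing began in Period 2 of the 50 mg cohort and continued in all later cohorts, and the 25 mg cohort was repeated with it. IV test compound or saline was given about 3 h after edoxaban 60 mg orally, with follow-up to 24 h. Groups were compared by ANOVA with Tukey HSD, p<0.05.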

clot fibrin = format: in vivo, human
[4] = test system: edoxaban-induced anticoagulation; assay: Whole blood point-of-care prothrombin time; format: in vivo, human; details: within cohorts and across escalating dose cohorts
How it was run: (§1)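 Whole blood was tested serially by point-of-care prothrombin time and by thromboelastography reaction time. Subjects were healthy volunteers in escalating-dose cohorts of 8 active and 2 placebo. They received single slow IV test compound or saline about 3 h after a single 60 mg oral dose of edoxaban.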

[5] = test system: edoxaban-induced anticoagulation; assay: Thromboelastography reaction time; format: in vivo, human; details: within cohorts and across escalating dose cohorts
How it was run: as §1

[6] = cited from earlier work
plasma proteins = details: cited from earlier work
[7] = test system: hepatic cytochrome enzymes or membrane transporters; details: cited from earlier work
[8] = test system: anticoagulant-induced bleeding; details: pre-clinical animal models of anticoagulant-induced bleeding; cited from earlier work
[9] = ciraparantag arm N=66, number (% of subjects)
[10] = single IV dose 100 to 300 mg following edoxaban 60 mg

## NCCCN1CCN(CCCN)CC1 [BAP, 1,4-bis(3-aminopropyl)-piperazine]
[1]
  dose proportionality of pharmacokinetics: dose-proportional pharmacokinetics

## N=C(N)NCCC[C@H](N)C(=O)NCCCN1CCN(CCCNC(=O)[C@@H](N)CCCNC(=N)N)CC1 [ciraparantag]
[2]; ciraparantag arm N=66
  Number of subjects who died: 0
  Number of subjects with SAE: 0
[2]; ciraparantag arm N=66, all single IV doses, Periods 1 and 2
  Number of AEs: 204
[2]; [9]
  Number of AEs per subject: 0: 17 (25.8 %)
  Number of AEs per subject: 1: 10 (15.2 %)
  Number of AEs per subject: 2–3: 16 (24.2 %)
  Number of AEs per subject: 4–5: 9 (13.6 %)
  Number of AEs per subject: >5: 14 (21.2 %)
  Number of subjects with AE: 49 (74.2 %)
  Number of subjects with AE related to Ciraparantag/Placebo: 36 (54.5 %)
  Number of subjects with AE related to edoxaban: 5 (7.6 %)
  Number of subjects with AE related to study drug: 38 (57.6 %)
  Number of subjects with TEAE: 49 (74.2 %)
[2]; healthy subjects, single IV doses 5-300 mg
  Changes in blood counts, blood chemistries (electrolytes, bilirubin, hepatic enzymes) or electrocardiograms: no significant changes
[1]
  dose proportionality of pharmacokinetics: dose-proportional pharmacokinetics
[1]; healthy subjects
  main elimination route: Renal excretion of ciraparantag metabolite
[1]; human, serum, iv, 5 mg
  half-life: ~12 min
[1]; human, serum, iv, 300 mg
  Cmax: ~10.6 µg/mL
[3]; 50 mg ciraparantag IV after edoxaban 60 mg
  reversal of edoxaban-induced anticoagulation (WBCT) within 10 min: Significant reversal
[3]; 100–300 mg ciraparantag IV (Cohorts 5 to 7) after edoxaban 60 mg
  reversal of edoxaban-induced anticoagulation (WBCT): essentially full reversal
[3]; ciraparantag in the absence of edoxaban
  effect on WBCT: no effect
[3]; [10]
  duration of reversal of anticoagulation: at least 24 hours
  time to full reversal of anticoagulation: ≤ 10 min
[3]; within 30 min of injection, after therapeutic dose of edoxaban
  anticoagulation above baseline: less than 10%
Clot fibrin; 25 mg ciraparantag after edoxaban 60 mg, partial reversal
  mean fibrin diameter: ~200 nm
Clot fibrin; 100 mg ciraparantag after edoxaban 60 mg, full reversal
  mean fibrin diameter: ~250 nm
Clot fibrin; 300 mg ciraparantag after edoxaban 60 mg, full reversal
  mean fibrin diameter: ~250 nm
Clot fibrin; single i.v. dose of 100 mg ciraparantag after edoxaban
  time to restoration of fibrin strands to baseline levels: ≤ 30 min
[4]
  change in mean PoC-PT: no change over time
[5]
  change in mean TEG-R: no change over time
[6]
  binding to a selected spectrum of cardiovascular and antiepileptic drugs: no binding
[6]; non-covalent hydrogen bonding and charge-charge interactions
  binding to anticoagulants: binds similarly to the new oral Xa inhibitors, edoxaban, rivaroxaban and apixaban, and to the oral thrombin inhibitor, dabigatran, but not to argatroban or warfarin
Plasma proteins
  binding to plasma proteins: no significant binding
[7]
  interaction with hepatic cytochrome enzymes or membrane transporters: does not interact substantially
[8]
  blood loss: reduces blood loss to baseline levels

## CN1CCc2nc(C(=O)N[C@@H]3C[C@@H](C(=O)N(C)C)CC[C@@H]3NC(=O)C(=O)Nc3ccc(Cl)cn3)sc2C1 [edoxaban, reference compound]
[3]; edoxaban 60 mg oral
  effect on WBCT: significant elevation
Clot fibrin; edoxaban anticoagulation without reversal, native state ∼250 nm
  mean fibrin diameter: ~125 nm
